According to ChEMBL document CHEMBL1144104, “Antimicrobial and antitumor activities of mycosporulone” (J Nat Prod, 1999):
In brackets after ≈: the same amount, converted by molar mass.

Experiments:
[1] = test system: PC-3; assay: Cytotoxicity against human PC-3 cells after 5 days by MTT assay; format: functional; details: PC-3, 120 h, read-out: LD50 (the source's name)
Procedure, shortened: (§1)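 Inhibition of tumour cells (human MDA-MB 231 clonogenic cells, human prostatic adenocarcinoma PC3 and murine leukemia L-1210) was read by Mossmann-derived MTT colorimetric method. Taxol and doxorubicin were run as references.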

[2] = test system: Nakaseomyces glabratus; assay: Antifungal activity against Candida glabrata after 24 to 72 hrs by disk diffusion method; format: functional
Procedure, shortened: (§2)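 Yeasts grown on yeast extract 10 g, peptone 20 g and glucose 15 g per litre, pH 6.0, solidified with 1.5% agar and autoclaved 120 °C for 20 min. Cellulose-disk diffusion assay, with inhibition zone diameters recorded after 24-72 h of incubation, depending on the strain.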

[3] = test system: Escherichia coli; assay: Antibacterial activity against Escherichia coli after 24 to 72 hrs by disk diffusion method; format: functional
Procedure, shortened: (§3)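 Paper-disk diffusion on agar plates. Cellulose disks carry crude EtOAc extract of the fungal culture filtrate; the extract is dried, then redissolved in 3 mL EtOAc. Inhibition zone diameters are read after 24-72 h of incubation, with the time depending on the target organism.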

[4] = test system: Staphylococcus aureus; assay: Antibacterial activity against Staphylococcus aureus after 24 to 72 hrs by disk diffusion method; format: functional; procedure, shortened: as §3
[5] = Cytotoxicity against human MRC5 cells after 5 days by MTT assay; format: cell-based; details: read-out: LD50
Procedure, shortened: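 Human lung fibroblast MRC5 (nontumor) line in 96-well plates; modified Mossmann MTT colorimetric micromethod; compound tested up to a maximal concentration of 100 µg/mL.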

[6] = test system: Staphylococcus aureus; assay: Antibacterial activity against penicillin-resistant Staphylococcus aureus after 24 to 72 hrs by disk diffusion method; format: functional
Procedure, shortened: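 Cellulose-disk agar diffusion; growth medium includes soya phytone 5 g and NaCl 5 g per litre distilled water, pH 7.2, with 1.5% agar, autoclaved 120 °C for 20 min. Inhibition zone diameters read after 24-72 h of incubation, depending on the target organism.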

[7] = test system: MDA-MB-231; assay: Cytotoxicity against human MDA-MB-231 cells after 5 days by MTT assay; format: functional; details: MDA-MB-231, 120 h, read-out: LD50 (the source's name); procedure, shortened: as §1
[8] = test system: L1210; assay: Cytotoxicity against mouse L1210 cells after 5 days by MTT assay; format: functional; details: L1210, 120 h, read-out: LD50 (the source's name); procedure, shortened: as §1
[9] = test system: Pseudomonas aeruginosa; assay: Antibacterial activity against Pseudomonas aeruginosa after 24 to 72 hrs by disk diffusion method; format: functional; procedure, shortened: as §3
[10] = test system: Cryptococcus neoformans; assay: Antifungal activity against Cryptococcus neoformans 1 after 24 to 72 hrs by disk diffusion method; format: functional; procedure, shortened: as §2
[11] = test system: Candida tropicalis; assay: Antifungal activity against amphotericin-resistant Candida tropicalis after 24 to 72 hrs by disk diffusion method; format: functional; procedure, shortened: as §2
[12] = test system: Enterococcus faecalis; assay: Antibacterial activity against Streptococcus faecalis after 24 to 72 hrs by disk diffusion method; format: functional; procedure, shortened: as §3

| Compound | CC50 [1] [µg/mL] | MIC [2] [µg/mL] | MIC [3] [µg/mL] | MIC [4] [µg/mL] | CC50 at 120 h [5] [µg/mL] | MIC [6] [µg/mL] | CC50 [7] [µg/mL] | CC50 [8] [µg/mL] | MIC [9] [µg/mL] | MIC [10] [µg/mL] | MIC [11] [µg/mL] | MIC [12] [µg/mL] |
| --- | --- | --- | --- | --- | --- | --- | --- | --- | --- | --- | --- | --- |
| C=C1OC(=O)[C@]2(C1=O)[C@H](C)C=CC(=O)[C@H]2O [MYCOSPORULONE] | 2.6 (≈ 11.7 µM) | 420 (≈ 1890 µM) | 14 (≈ 63 µM) | 420 (≈ 1890 µM) | > 100 | 14 (≈ 63 µM) | 7.7 (≈ 34.7 µM) | 0.3 (≈ 1.35 µM) | 14 (≈ 63 µM) | 280 (≈ 1260 µM) | 14 (≈ 63 µM) | 280 (≈ 1260 µM) |
| C[C@@H]1[C@H](O)[C@@H](C)/C=C/C=C/C=C/C=C/C=C/C=C/C=C/[C@H](O[C@@H]2O[C@H](C)[C@@H](O)[C@H](N)[C@@H]2O)C[C@@H]2O[C@](O)(C[C@@H](O)C[C@@H](O)[C@H](O)CC[C@@H](O)C[C@@H](O)CC(=O)O[C@H]1C)C[C@H](O)[C@H]2C(=O)O [AMPHOTERICIN B] | – | 140 (≈ 152 µM) | – | – | – | – | – | – | – | 140 (≈ 152 µM) | > 560 | – |
| NYSTATIN | – | 28 | – | – | – | – | – | – | – | 14 | 14 | – |
| CC1(C)S[C@@H]2[C@H](NC(=O)Cc3ccccc3)C(=O)N2[C@H]1C(=O)O [PENICILLIN G] | – | – | 560 (≈ 1670 µM) | 14 (≈ 41.9 µM) | – | 560 (≈ 1670 µM) | – | – | 560 (≈ 1670 µM) | – | – | 14 (≈ 41.9 µM) |
| CC(=O)O[C@H]1C(=O)[C@@]2(C)[C@H]([C@H](OC(=O)c3ccccc3)[C@]3(O)C[C@H](OC(=O)[C@H](O)[C@@H](NC(=O)c4ccccc4)c4ccccc4)C(C)=C1C3(C)C)[C@]1(OC(C)=O)CO[C@@H]1C[C@@H]2O [PACLITAXEL] | 0.0027 (≈ 0.00316 µM) | – | – | – | – | – | 0.003 (≈ 0.00351 µM) | 0.014 (≈ 0.0164 µM) | – | – | – | – |
| CN[C@@H]1[C@H](O[C@H]2[C@H](O[C@H]3[C@H](O)[C@@H](O)[C@H](N=C(N)N)[C@@H](O)[C@@H]3N=C(N)N)O[C@@H](C)[C@]2(O)C=O)O[C@@H](CO)[C@H](O)[C@H]1O [STREPTOMYCIN] | – | – | 28 (≈ 48.1 µM) | 420 (≈ 722 µM) | – | 14 (≈ 24.1 µM) | – | – | 140 (≈ 241 µM) | – | – | 420 (≈ 722 µM) |
| CC(=O)N1CCN(c2ccc(OCC3COC(Cn4ccnc4)(c4ccc(Cl)cc4Cl)O3)cc2)CC1 (configuration not stated) [KETOCONAZOLE] | – | 14 (≈ 26.3 µM) | – | – | – | – | – | – | – | 56 (≈ 105 µM) | 140 (≈ 263 µM) | – |
| NC[C@H]1O[C@H](O[C@H]2[C@H](O)[C@@H](O[C@H]3O[C@H](CO)[C@@H](O)[C@H](N)[C@H]3O)[C@H](N)C[C@@H]2N)[C@H](O)[C@@H](O)[C@@H]1O [KANAMYCIN] | – | – | 28 (≈ 57.8 µM) | 140 (≈ 289 µM) | – | 14 (≈ 28.9 µM) | – | – | 140 (≈ 289 µM) | – | – | 560 (≈ 1160 µM) |
| COc1cccc2c1C(=O)c1c(O)c3c(c(O)c1C2=O)C[C@@](O)(C(=O)CO)C[C@@H]3O[C@H]1C[C@H](N)[C@H](O)[C@H](C)O1 [DOXORUBICIN] | 0.19 (≈ 0.35 µM) | – | – | – | – | – | 0.09 (≈ 0.166 µM) | 0.02 (≈ 0.0368 µM) | – | – | – | – |
